Entries after “also recorded” stand apart in the source; their conditions may differ.
Assays:
Format in all cases: biochemical
human TG2 [1] = biological target: T1, human TG2 (Homo sapiens, UniProt P21980); experiment: GDH-coupled deamidation assay with Cbz-Gln-Gly; conditions: for GDH-coupled assay α (ratio Ki’/Ki): Table 4, [TG2] = 0.5 µM, mixed inhibition model
T1 sequence (P21980 1-687): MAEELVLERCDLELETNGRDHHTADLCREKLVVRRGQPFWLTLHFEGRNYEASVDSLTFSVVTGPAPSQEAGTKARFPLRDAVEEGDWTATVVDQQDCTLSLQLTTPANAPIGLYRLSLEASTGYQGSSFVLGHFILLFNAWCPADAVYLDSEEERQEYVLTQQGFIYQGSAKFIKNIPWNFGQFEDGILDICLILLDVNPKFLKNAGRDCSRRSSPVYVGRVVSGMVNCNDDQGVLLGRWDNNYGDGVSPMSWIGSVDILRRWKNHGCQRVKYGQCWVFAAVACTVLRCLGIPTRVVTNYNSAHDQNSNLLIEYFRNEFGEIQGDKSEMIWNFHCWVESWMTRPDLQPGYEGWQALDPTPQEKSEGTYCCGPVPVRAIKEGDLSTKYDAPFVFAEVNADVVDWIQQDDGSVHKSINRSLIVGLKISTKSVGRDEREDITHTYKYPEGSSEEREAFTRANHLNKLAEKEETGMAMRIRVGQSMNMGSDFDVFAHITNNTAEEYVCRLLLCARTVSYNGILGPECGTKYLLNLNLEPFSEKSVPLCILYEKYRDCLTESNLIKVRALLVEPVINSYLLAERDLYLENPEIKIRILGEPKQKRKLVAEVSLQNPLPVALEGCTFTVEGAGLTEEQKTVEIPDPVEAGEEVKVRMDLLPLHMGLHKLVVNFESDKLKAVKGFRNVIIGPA

human TG2 [2] = biological target: T1, human TG2; experiment: direct fluorometric assay; conditions: for Fluorescent assay α (ratio Ki’/Ki): Table 4, [TG2] = 15 nM, mixed inhibition model; for binding character in mixed inhibition model (in words): compounds that did not exhibit partial inhibition; for partial inhibition activity (in words): fluorometric assay
Outline: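 Direct fluorometric assay following release of 7-hydroxycoumarin from an ester substrate by human TG2 at 15 nM. Ki and Ki' are fitted to a mixed inhibition model, with α = Ki'/Ki. A larger α means more competitive inhibition, α = 1 means simple non-competitive, and α < 1 means increasingly uncompetitive.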

human TG2 [3] = biological target: T1, human TG2; experiment: preliminary screening of isatins as TG2 inhibitors
Outline: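 Coupled GDH assay of TG2-catalysed deamidation of the substrate ZQG, with human TG2 at 0.5 µM. Inhibition by isatin-derived test compounds is read as IC50.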

Row | GDH-coupled assay α (ratio Ki’/Ki) (human TG2 [1]) | TG2 inhibitory activity (in words) (human TG2 [1]; GDH-coupled assay) | SMILES | also measured
1 | 1.8 |  | O=C(/C=C1/C(=O)N(Cc2ccccc2)c2cccc(Cl)c21)c1cccnc1 [Compound 33] | Fluorescent assay α (ratio Ki’/Ki) (human TG2 [2]): 3.6; binding character in mixed inhibition model (in words) (human TG2 [2]): non-competitive binding character
2 | > 100 |  | O=C1Nc2ccccc2/C1=C\C(=O)c1cccnc1 [Compound 40] | loss in potency relative to compound 16 (human TG2 [1]; GDH-coupled assay IC50): > 20 fold
3 |  |  | O=C1Nc2c(F)cc(F)cc2C1=O [5,7-difluoroisatin] | IC50 (human TG2 [3]): 65 to 450 µM
4 | > 100 |  | O=C1Nc2cccc(Cl)c2/C1=C\C(=O)c1cccnc1 [Compound 16] | 
5 |  |  | O=C1Nc2ccc(Br)cc2C1=O [5-bromo] | IC50 (human TG2 [3]): 65 to 450 µM
6 | > 100 | sub-micromolar inhibitor | O=C1Nc2cccc(Br)c2/C1=C\C(=O)c1cccnc1 [Compound 41] | Fluorescent assay α (ratio Ki’/Ki) (human TG2 [2]): 2.6; binding character in mixed inhibition model (in words) (human TG2 [2]): non-competitive binding character
7 | > 100 |  | CC(=O)/C=C1/C(=O)Nc2cccc(Cl)c21 [Compound 10] | 
8 |  |  | O=C1Nc2ccc(Cl)cc2C1=O [5-chloro] | IC50 (human TG2 [3]): 65 to 450 µM
9 |  |  | Nc1ccc(C(=O)/C=C2/C(=O)Nc3cccc(Cl)c32)cc1 [Compound 27] | partial inhibition activity (in words) (human TG2 [2]): partial inhibition activity
10 |  |  | O=C1Nc2ccc(I)cc2C1=O [5-iodo] | IC50 (human TG2 [3]): 65 to 450 µM
11 |  | active | O=C1C(=O)N(CN2C(=O)C(=O)c3ccccc32)c2ccccc21 [Compound 6] | 
12 |  | nearly as potent as compound 16 | O=C1Nc2cc(Br)ccc2/C1=C\C(=O)c1cccnc1 [Compound 47] | partial inhibition activity (in words) (human TG2 [2]): partial inhibition activity
13 |  | promising inhibitors | O=C1Nc2ccccc2/C1=C1\C(=O)Nc2ccccc21 [Compound 8, isoindigotin] | 
14 |  | promising inhibitors | CC(=O)/C=C1/C(=O)Nc2ccccc21 [Compound 9] | 
15 | > 100 |  | CC(=O)/C=C1/C(=O)Nc2cc(F)ccc21 [Compound 12] | 
16 | > 100 |  | CN1C(=O)/C(=C/C(=O)c2cccnc2)c2c(Cl)cccc21 [Compound 28] | 
17 |  |  | O=C1Nc2c(Cl)cccc2/C1=C\C(=O)c1cccnc1 [Compound 48] | partial inhibition activity (in words) (human TG2 [2]): partial inhibition activity
18 |  |  | COc1ccncc1C(=O)/C=C1/C(=O)Nc2cccc(Cl)c21 [Compound 19] | partial inhibition activity (in words) (human TG2 [2]): partial inhibition activity
19 | 0.86 | nearly as potent as compound 16 | O=C1Nc2cc(Cl)ccc2/C1=C\C(=O)c1cccnc1 [Compound 46] | mode of inhibition (Lineweaver-Burk analysis) (human TG2 [1]; GDH-coupled assay): non-competitive, allosteric mode of action; also recorded: non-competitive inhibitory character
20 |  |  | O=C1Nc2cccc(Cl)c2/C1=C\C(=O)c1ccc(Cl)cc1 [Compound 22] | partial inhibition activity (in words) (human TG2 [2]): partial inhibition activity
21 | > 100 |  | CC(=O)/C=C1/C(=O)Nc2ccc(Cl)cc21 [Compound 11] | 
22 | > 100 |  | O=C1Nc2ccc(Br)cc2/C1=C\C(=O)c1cccnc1 [Compound 43] | Fluorescent assay α (ratio Ki’/Ki) (human TG2 [2]): 4.4; binding character in mixed inhibition model (in words) (human TG2 [2]): non-competitive binding character
23 | > 100 |  | O=C1Nc2cccc(Cl)c2/C1=C\C(=O)c1ccccc1 [Compound 20] | 
24 |  | active | Cc1cc(C)c(CN2C(=O)C(=O)c3ccccc32)cc1CN1C(=O)C(=O)c2ccccc21 [Compound 4] | 
25 |  | inactive | O=C1Nc2ccccc2/C1=C1/Nc2ccccc2C1=O [Compound 7, indirubin] | 

— article PMC3081996 (Bioorganic & medicinal chemistry letters, 2010)
